From PubChem
This is a sample that favours compounds with a hit; in the whole collection about 0.16% have one here.
STK33 kinase inh: human STK33 kinase inhibition. purified STK33, MBP phosphorylation, ADP-Glo luminescence. AID 2661. Q9BYT3. 0.073% of 320,000 active. inhibition, % at 10 µM;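 active means inhibition at or above 25%, using the most active replicate where run in duplicate; inactive means inhibition below 25%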
CDK5 inh: inhibitors of human CDK5/p35 kinase; Q00535+Q15078; Recombinant CDK5/p35, ADP-Glo luminescence, 60 min; inhibition, % at 10 µM; 0.01% of 330,000 active;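 active means highest replicate inhibition of at least 50% and at least 75% of replicates reaching 50%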
GSK3beta inhib: inhibitors of human GSK3beta kinase. activity score (negative = inhibition), % at 10 µM. GST-GSK3beta kinase, ADP-Glo luminescence, 60 min; hits give low values. 0.038% of 300,000 active. P49841. AID 2097;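 active means more than half of replicate wells score below -50%, meaning over 50% inhibition versus plate controls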
Target sequence (P49841 whole entry, looked up): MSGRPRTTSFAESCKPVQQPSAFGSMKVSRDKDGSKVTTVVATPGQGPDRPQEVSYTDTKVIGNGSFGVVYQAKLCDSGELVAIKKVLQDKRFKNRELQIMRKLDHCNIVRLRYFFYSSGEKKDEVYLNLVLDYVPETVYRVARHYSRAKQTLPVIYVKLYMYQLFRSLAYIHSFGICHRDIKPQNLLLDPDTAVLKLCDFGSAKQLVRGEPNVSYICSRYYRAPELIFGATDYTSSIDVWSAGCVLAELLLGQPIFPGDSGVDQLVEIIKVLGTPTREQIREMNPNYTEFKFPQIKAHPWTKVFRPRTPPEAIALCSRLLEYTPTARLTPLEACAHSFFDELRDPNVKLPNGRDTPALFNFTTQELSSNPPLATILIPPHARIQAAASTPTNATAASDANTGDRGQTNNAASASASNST
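Test system: GST-fused GSK3beta enzyme, cell-free | Quantity: 1.6 ng GST-GSK3beta enzyme per well | Reagent: 25 µM ATP with peptide substrate | Schedule: 60 min enzyme reaction, room temperature | Signal: Luminescent ADP-Glo measurement of ADP formed | Read-out basis: Score relative to plate controls | Control set: DMSO and 20 µM GW8510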
GSK3A inh: blocks human GSK-3 alpha kinase; AID 2650; ADP-Glo luminescence, 60 min; P49840; 0.1% of 320,000 active; inhibition, % at 10 µM;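 active means more than half of replicates show inhibition above 20%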;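 further: GST-tagged GSK-3 alpha with peptide substrate and 25 µM ATP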
Numbers stand for hits; n = inactive; x = no result given.

SMILES	STK33 kinase inh	CDK5 inh	GSK3beta inhib	GSK3A inh
Fc1ccccc1/C=N/Nc1ncnc2nc[nH]c12	n	n	n	64.8
Fc1cccc(/C=N/Nc2ncnc3nc[nH]c23)c1	n	n	n	68.5
O=c1/c(=C\c2cccn2-c2ccccc2)sc2nc3ccccc3n12	x	n	x	x
O/N=C/c1cn(-c2ccccc2)nc1-c1cccnc1	n	n	n	70.5
Cc1ccc(C2=C(O)c3ccccc3C(=O)C2=O)cc1	n	n	n	n
CC(NC(=O)COC(=O)c1cc([N+](=O)[O-])ccc1N1CCOCC1)c1ccccc1 (centres undefined)	n	n	n	n
Cc1ccc(S(=O)(=O)Nc2ccc(F)cc2)cc1C(=O)N1CCOCC1	n	n	x	n
COCCNc1nc(N)c([N+](=O)[O-])c(NCC2CCCO2)n1 (centres undefined)	n	n	-53.3	67.9
NC(=O)c1sc2nc(-c3ccco3)ccc2c1N	27.4	n	n	n
COc1ccc2nc3c(cc2c1)c(NC(=O)C1CCCO1)nn3CC(C)C (centres undefined)	n	n	-88.3	98.8
NC(=O)c1ccc(NC(=O)CN2CCN(c3ccccc3)CC2)cc1	n	n	n	n
Cc1nc(SCC(=O)NCC2CCCO2)c2c3c(sc2n1)CCCC3 (centres undefined)	n	n	x	n
NC1=NC(=O)/C(=C\c2ccco2)S1	n	n	n	n
CC(=O)c1cccc(N=Cc2c(O)ccc3ccccc23)c1	n	n	n	n
O=C(CSc1nc2[nH]ncc2c(=O)n1-c1ccccc1)NCCc1ccccc1	n	n	n	54.4
Cc1ccc(-c2nn(-c3ccccc3)cc2/C=N/O)cc1	n	n	-52.0	77.8
COc1ccc(CCC(=O)N2CCN(S(=O)(=O)c3cccc(Cl)c3)CC2)cc1	n	n	x	n
Clc1ccccc1/C=C/c1ccnc2ccccc12	n	n	n	n
O=C1c2ccccc2C(=O)C1c1ccccn1	35.0	n	n	n
Oc1ccc(/C=N/Nc2ccnc3cc(Cl)ccc23)cc1O	66.7	n	n	n
O=C(Nc1ccccn1)c1sc2cccc(F)c2c1Cl	n	n	n	n
O=C(Nc1nnc(Cc2ccccc2)s1)C1CCN(C(=O)c2ccco2)CC1	n	n	n	n
CCCN(CC(=O)Nc1ccccc1C)C(=O)c1ccc(N2CCCCCC2)c([N+](=O)[O-])c1	n	n	n	n
COC(=O)c1sc2nc(-c3ccco3)ccc2c1N	n	n	n	n
O=C(NC1(C(F)(F)F)N=C2SCCN2C1=O)c1ccccc1F (centres undefined)	n	x	n	n
SMILES	STK33 kinase inh	CDK5 inh	GSK3beta inhib	GSK3A inh
CCCCOC(=O)C1=C(C)Nc2ncnn2C1c1cccc(OC)c1OC (centres undefined)	n	n	n	85.1
CC1(C)OC(=O)C(=Cc2ccc(-c3ccc(S(N)(=O)=O)cc3)o2)C(=O)O1	n	n	n	n
COc1ccc(CCNC(=O)CSc2nc3ccsc3c(=O)n2CC2CCC(C(=O)O)CC2)cc1OC (centres undefined)	n	n	n	n
N#C/C(=C\c1ccc(O)c(O)c1)C(=O)c1ccc(O)c(O)c1	28.1	n	x	n
COc1ccccc1NC(=O)COC(=O)c1ccc(S(=O)(=O)N2CCCCCC2)cc1	n	n	x	n
Clc1ccc(/C=N/Nc2ncnc3nc[nH]c23)cc1	n	n	n	60.6
COc1ccc(OC)c(C2CC(=O)Nc3n[nH]c(-c4ccccc4)c32)c1 (centres undefined)	n	n	n	n
Cc1cccc(-c2nc3ccccc3c3nncn23)c1	52.7	n	n	n
COc1ccccc1N(CC(=O)NC1CCCC1)C(=O)c1oc(C(C)(C)C)cc1C	n	n	n	n
CN(C(=O)c1ccc(S(=O)(=O)N2CCCC2)cc1)C1CCS(=O)(=O)C1 (centres undefined)	n	n	n	n
CNc1nc(N)c([N+](=O)[O-])c(NCC2CCCO2)n1 (centres undefined)	n	n	n	n
CCCCOC(=O)C1=C(C)Nc2ncnn2C1c1cc(OC)ccc1OC (centres undefined)	n	n	n	n
O=C(COC(=O)COc1ccccc1F)NCCc1ccc(F)cc1	x	n	x	x
CCCn1nc(NC(=O)C2CCCO2)c2cc3cc(C)ccc3nc21 (centres undefined)	n	n	n	n
NS(=O)(=O)c1ccc2c(c1)C(=NO)c1cc(S(N)(=O)=O)ccc1-2	72.0	n	n	n
O=C(N/N=C/c1cn(-c2ccccc2)nc1-c1cccnc1)c1cccnc1	n	n	n	n
c1ccc2c3c([nH]c2c1)-c1[nH]ncc1CC3	32.1	n	n	n
Nc1nc(NCCOCCO)nc(NCC2CCCO2)c1[N+](=O)[O-] (centres undefined)	n	n	-60.3	59.6
COC(=O)c1cc(NC(=O)C2COc3ccccc3O2)cc(C(=O)OC)c1 (centres undefined)	28.9	n	n	n
O=C(NCCCn1ccnc1)NC(C(F)(F)F)C(F)(F)F	n	n	n	n
C/C(NCCCn1ccnc1)=C(\C#N)C(N)=O	n	n	n	51.5
Oc1ccc(/C=C/c2ccnc3ccccc23)cc1	25.3	n	n	n
CCOc1ccccc1C(=O)Nc1cc(Cl)ccc1O	25.6	n	n	n
CS(=O)(=O)Nc1ccc(-c2ccc(/C=C3\SC(N)=NC3=O)o2)cc1	n	n	n	55.3
N#C/C(=C\c1ccc(O)c(O)c1)C(=O)N1CCCC1	n	n	n	n
SMILES	STK33 kinase inh	CDK5 inh	GSK3beta inhib	GSK3A inh
Cc1ccc(/C=N/Nc2ncnc3nc[nH]c23)cc1	n	n	n	n
NC1=NC(=O)/C(=C/c2ccc(-c3ccc(S(N)(=O)=O)cc3)o2)S1	n	n	n	64.9
O=[N+]([O-])c1ccc(NCCc2ccccc2)c(Br)c1	n	n	n	n
O=c1cc(/C=C/c2ccccc2)oc2ccccc12	n	n	n	n
Cc1ccc2c(c1)/C(=C/c1ccco1)C(=O)N2	31.8	n	n	n
COc1cccc(C2CC(=O)Nc3n[nH]c(-c4ccccc4)c32)c1OC (centres undefined)	n	n	n	61.0
CC1CCN(S(=O)(=O)c2c[nH]c(=O)[nH]c2=O)CC1	n	n	n	n
COc1ccc2nc3c(cc2c1)c(NC(=O)CC(C)C)nn3CC(C)C	n	n	-73.3	n
Cc1cc(C(=O)O)ccc1N=Cc1c(O)ccc2ccccc12	26.1	n	n	n
CCCCn1nc(NC(=O)CC(C)C)c2cc3cc(OC)ccc3nc21	n	n	n	n
N#CC(C#N)=C1c2cc(S(N)(=O)=O)ccc2-c2ccc(S(N)(=O)=O)cc21	x	n	x	x
O=C(O)Cn1cc(/C=c2/sc3nc4ccccc4n3c2=O)c2ccccc21	31.5	n	n	n
CSc1nc(SCC(=O)NCC2CCCO2)c2c3c(sc2n1)CN(C)CC3 (centres undefined)	n	x	n	57.5
CN(CCC(=O)c1ccccc1)CCC(=O)c1ccccc1	n	n	n	n
O=C1C(c2ccncc2)=C(O)c2ccccc21	26.9	n	n	n
Cc1c(C(=O)OCC(=O)N2c3ccccc3CC2C)oc2ccccc12 (centres undefined)	33.2	n	n	n
CC(=O)N(C)c1ccc(N=Cc2c(O)ccc3ccccc23)cc1	62.4	n	n	n
